What was measured:
Type in all cases: functional
TK-10 = experiment: Growth inhibition of human TK10 cells at 10 uM after 48 hrs by coulter counter method; conditions: TK-10, 48 h, read-out: GI
How it was run: (§1)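 NCI 60-cell-line panel, single dose. Compound dissolved first in DMSO, then diluted in phosphate-buffered saline so that every final dilution held under 1% DMSO. Duplicate wells received cells at 6 × 10⁴ cells/ml. Controls held PBS/DMSO at the same dilution. Plates were incubated 48 h at 37 °C under 5% CO₂. Cells were then diluted 10-fold in saline and counted on a Coulter counter, with counts corrected for the dilution. Results are given as percent growth inhibition.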

ACHN = experiment: Growth inhibition of human ACHN cells at 10 uM after 48 hrs by coulter counter method; conditions: read-out: GI; how it was run: as §1
HT-29 = experiment: Growth inhibition of human HT-29 cells at 10 uM after 48 hrs by coulter counter method; conditions: HT-29, 48 h, read-out: GI; how it was run: as §1
SR = experiment: Growth inhibition of human SR cells at 10 uM after 48 hrs by coulter counter method; conditions: read-out: GI; how it was run: as §1
SK-MEL-28 = experiment: Growth inhibition of human SK-MEL-28 cells at 10 uM after 48 hrs by coulter counter method; conditions: SK-MEL-28, 48 h, read-out: GI; how it was run: as §1
UACC-257 = experiment: Growth inhibition of human UACC257 cells at 10 uM after 48 hrs by coulter counter method; conditions: UACC-257, 48 h, read-out: GI; how it was run: as §1
RPMI-8226 = experiment: Growth inhibition of human RPMI8226 cells at 10 uM after 48 hrs by coulter counter method; conditions: RPMI-8226, 48 h, read-out: GI; how it was run: as §1
NCI-H23 = experiment: Growth inhibition of human NCI-H23 cells at 10 uM after 48 hrs by coulter counter method; conditions: NCI-H23, 48 h, read-out: GI; how it was run: as §1
MOLT-4 = experiment: Growth inhibition of human MOLT4 cells at 10 uM after 48 hrs by coulter counter method; conditions: MOLT-4, 48 h, read-out: GI; how it was run: as §1
MDA-MB-435 = experiment: Growth inhibition of human MDA-MB-435 cells at 10 uM after 48 hrs by coulter counter method; conditions: MDA-MB-435, 48 h, read-out: GI; how it was run: as §1
HCT-15 = experiment: Growth inhibition of human HCT15 cells at 10 uM after 48 hrs by coulter counter method; conditions: HCT-15, 48 h, read-out: GI; how it was run: as §1
SK-MEL-2 = experiment: Growth inhibition of human SK-MEL-2 cells at 10 uM after 48 hrs by coulter counter method; conditions: SK-MEL-2, 48 h, read-out: GI; how it was run: as §1
UACC-62 = experiment: Growth inhibition of human UACC62 cells at 10 uM after 48 hrs by coulter counter method; conditions: UACC-62, 48 h, read-out: GI; how it was run: as §1
UO-31 = experiment: Growth inhibition of human UO31 cells at 10 uM after 48 hrs by coulter counter method; conditions: UO-31, 48 h, read-out: GI; how it was run: as §1
A498 = experiment: Growth inhibition of human A498 cells at 10 uM after 48 hrs by coulter counter method; conditions: A498, 48 h, read-out: GI; how it was run: as §1
Malme-3M = experiment: Growth inhibition of human MALME-3M cells at 10 uM after 48 hrs by coulter counter method; conditions: read-out: GI; how it was run: as §1
OVCAR-8 = experiment: Growth inhibition of human OVCAR8 cells at 10 uM after 48 hrs by coulter counter method; conditions: OVCAR-8, 48 h, read-out: GI; how it was run: as §1
PC-3 = experiment: Growth inhibition of human PC3 cells at 10 uM after 48 hrs by coulter counter method; conditions: PC-3, 48 h, read-out: GI; how it was run: as §1
SK-MEL-5 = experiment: Growth inhibition of human SK-MEL-5 cells at 10 uM after 48 hrs by coulter counter method; conditions: SK-MEL-5, 48 h, read-out: GI; how it was run: as §1
EKVX = experiment: Growth inhibition of human EKVX cells at 10 uM after 48 hrs by coulter counter method; conditions: read-out: GI; how it was run: as §1
786-0 = experiment: Growth inhibition of human 786-0 cells at 10 uM after 48 hrs by coulter counter method; conditions: 786-0, 48 h, read-out: GI; how it was run: as §1
K562 = experiment: Growth inhibition of human K562 cells at 10 uM after 48 hrs by coulter counter method; conditions: K562, 48 h, read-out: GI; how it was run: as §1
MDA-MB-468 = experiment: Growth inhibition of human MDA-MB-468 cells at 10 uM after 48 hrs by coulter counter method; conditions: MDA-MB-468, 48 h, read-out: GI; how it was run: as §1
SNB-19 = experiment: Growth inhibition of human SNB19 cells at 10 uM after 48 hrs by coulter counter method; conditions: SNB-19, 48 h, read-out: GI; how it was run: as §1
SN12C = experiment: Growth inhibition of human SN12C cells at 10 uM after 48 hrs by coulter counter method; conditions: read-out: GI; how it was run: as §1
IGROV-1 = experiment: Growth inhibition of human IGROV1 cells at 10 uM after 48 hrs by coulter counter method; conditions: IGROV-1, 48 h, read-out: GI; how it was run: as §1
SF-295 = experiment: Growth inhibition of human SF295 cells at 10 uM after 48 hrs by coulter counter method; conditions: SF-295, 48 h, read-out: GI; how it was run: as §1
NCI-H226 = experiment: Growth inhibition of human NCI-H226 cells at 10 uM after 48 hrs by coulter counter method; conditions: NCI-H226, 48 h, read-out: GI; how it was run: as §1
BT-549 = experiment: Growth inhibition of human BT549 cells at 10 uM after 48 hrs by coulter counter method; conditions: BT-549, 48 h, read-out: GI; how it was run: as §1
NCI/ADR-RES = experiment: Growth inhibition of human NCI/ADR-RES cells at 10 uM after 48 hrs by coulter counter method; conditions: read-out: GI; how it was run: as §1
NCI-H522 = experiment: Growth inhibition of human NCI-H522 cells at 10 uM after 48 hrs by coulter counter method; conditions: NCI-H522, 48 h, read-out: GI; how it was run: as §1
A549 = experiment: Growth inhibition of human A549 cells at 10 uM after 48 hrs by coulter counter method; conditions: A549, 48 h, read-out: GI; how it was run: as §1
SNB-75 = experiment: Growth inhibition of human SNB75 cells at 10 uM after 48 hrs by coulter counter method; conditions: SNB-75, 48 h, read-out: GI; how it was run: as §1
M14 = experiment: Growth inhibition of human M14 cells at 10 uM after 48 hrs by coulter counter method; conditions: M14, 48 h, read-out: GI; how it was run: as §1
NCI-H322M = experiment: Growth inhibition of human NCI-H322M cells at 10 uM after 48 hrs by coulter counter method; conditions: read-out: GI; how it was run: as §1
HL-60(TB) = experiment: Growth inhibition of human HL-60(TB) cells at 10 uM after 48 hrs by coulter counter method; conditions: HL-60, 48 h, read-out: GI
How it was run: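 Single-dose screen on the NCI 60-line panel (leukemia subpanel). Compound is dissolved in DMSO and diluted in PBS, with final DMSO below 1%. Duplicate wells hold 6 × 10⁴ cells/ml at 37 °C, 5% CO₂, for 48 h. Cells are counted by Coulter counter after 10-fold saline dilution. Read-out is percent growth versus PBS/DMSO controls, expressed as % growth inhibition.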

MCF7 = experiment: Growth inhibition of human MCF7 cells at 10 uM after 48 hrs by coulter counter method; conditions: MCF7, 48 h, read-out: GI; how it was run: as §1
LOX IMVI = experiment: Growth inhibition of human LOXIMVI cells at 10 uM after 48 hrs by coulter counter method; conditions: read-out: GI; how it was run: as §1
CAKI-1 = experiment: Growth inhibition of human Caki1 cells at 10 uM after 48 hrs by coulter counter method; conditions: CAKI-1, 48 h, read-out: GI; how it was run: as §1
HCT-116 = experiment: Growth inhibition of human HCT116 cells at 10 uM after 48 hrs by coulter counter method; conditions: HCT-116, 48 h, read-out: GI; how it was run: as §1
KM12 = experiment: Growth inhibition of human KM12 cells at 10 uM after 48 hrs by coulter counter method; conditions: KM12, 48 h, read-out: GI; how it was run: as §1
SF-268 = experiment: Growth inhibition of human SF268 cells at 10 uM after 48 hrs by coulter counter method; conditions: SF-268, 48 h, read-out: GI; how it was run: as §1
T47D = experiment: Growth inhibition of human T47D cells at 10 uM after 48 hrs by coulter counter method; conditions: read-out: GI; how it was run: as §1
U-251 = experiment: Growth inhibition of human U251 cells at 10 uM after 48 hrs by coulter counter method; conditions: U-251, 48 h, read-out: GI; how it was run: as §1
CCRF-CEM = experiment: Growth inhibition of human CCRF-CEM cells at 10 uM after 48 hrs by coulter counter method; conditions: read-out: GI; how it was run: as §1

**Q.** What does the source list for `O=C1N=C2SC(c3ccccc3)=NN2C1=O`?
**A.** inhibition of growth at 10 µM (TK-10): < 10%; inhibition of growth at 10 µM (ACHN): < 10%; inhibition of growth at 10 µM (HT-29): < 10%; inhibition of growth at 10 µM (SR): < 10%; inhibition of growth at 10 µM (SK-MEL-28): < 10%; inhibition of growth at 10 µM (UACC-257): 15.5%; inhibition of growth at 10 µM (RPMI-8226): 12.6%; inhibition of growth at 10 µM (NCI-H23): < 10%; inhibition of growth at 10 µM (MOLT-4): < 10%; inhibition of growth at 10 µM (MDA-MB-435): < 10%; inhibition of growth at 10 µM (HCT-15): < 10%; inhibition of growth at 10 µM (SK-MEL-2): < 10%; inhibition of growth at 10 µM (UACC-62): < 10%; inhibition of growth at 10 µM (UO-31): 25.7%; inhibition of growth at 10 µM (A498): < 10%; inhibition of growth at 10 µM (Malme-3M): < 10%; inhibition of growth at 10 µM (OVCAR-8): < 10%; inhibition of growth at 10 µM (PC-3): 10.7%; inhibition of growth at 10 µM (SK-MEL-5): < 10%; inhibition of growth at 10 µM (EKVX): < 10%; inhibition of growth at 10 µM (786-0): < 10%; inhibition of growth at 10 µM (K562): < 10%; inhibition of growth at 10 µM (MDA-MB-468): < 10%; inhibition of growth at 10 µM (SNB-19): < 10%; inhibition of growth at 10 µM (SN12C): < 10%; inhibition of growth at 10 µM (IGROV-1): < 10%; inhibition of growth at 10 µM (SF-295): < 10%; inhibition of growth at 10 µM (NCI-H226): < 10%; inhibition of growth at 10 µM (BT-549): < 10%; inhibition of growth at 10 µM (NCI/ADR-RES): < 10%; inhibition of growth at 10 µM (NCI-H522): 12.4%; inhibition of growth at 10 µM (A549): < 10%; inhibition of growth at 10 µM (SNB-75): < 10%; inhibition of growth at 10 µM (M14): < 10%; inhibition of growth at 10 µM (NCI-H322M): 10.8%; inhibition of growth at 10 µM (HL-60(TB)): < 10%; inhibition of growth at 10 µM (MCF7): < 10%; inhibition of growth at 10 µM (LOX IMVI): < 10%; inhibition of growth at 10 µM (CAKI-1): < 10%; inhibition of growth at 10 µM (HCT-116): < 10%; inhibition of growth at 10 µM (KM12): < 10%; inhibition of growth at 10 µM (SF-268): < 10%; inhibition of growth at 10 µM (T47D): < 10%; inhibition of growth at 10 µM (U-251): < 10%; inhibition of growth at 10 µM (CCRF-CEM): < 10%
